APJ antagonist: antagonists of human apelin receptor APJ, primary screen, CHO-K1 cells, beta-arrestin complementation, luminescence; 0.32% of 330,000 active; AID 2521, 2010; inhibition, % at 20 µM; P35414;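 active = inhibition above about 40% at 20 µM, limit read from the data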;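 note: cells challenged with 10 nM apelin-13 agonist together with compound; plate controls were apelin-13 plus DMSO wells for no effect and DMSO wells lacking apelin-13 for full effect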
Target sequence (P35414 whole entry, looked up): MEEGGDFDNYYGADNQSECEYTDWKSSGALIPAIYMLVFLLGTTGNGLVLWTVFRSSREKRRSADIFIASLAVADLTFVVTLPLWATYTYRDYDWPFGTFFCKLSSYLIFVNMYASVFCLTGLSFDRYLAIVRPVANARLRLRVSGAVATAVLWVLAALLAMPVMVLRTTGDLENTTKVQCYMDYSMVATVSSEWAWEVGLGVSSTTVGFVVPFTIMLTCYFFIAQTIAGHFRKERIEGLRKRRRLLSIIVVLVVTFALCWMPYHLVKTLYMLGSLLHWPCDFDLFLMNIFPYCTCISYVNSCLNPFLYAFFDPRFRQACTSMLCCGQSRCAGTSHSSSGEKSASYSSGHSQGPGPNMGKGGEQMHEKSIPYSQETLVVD
APJ ag: agonists of human apelin receptor APJ, primary screen, CHO-K1 cells, PathHunter beta-arrestin, luminescence. P35414. 0% DMSO wells, 100% apelin. activation, % at 20 µM. 0.11% of 330,000 active. AID 2520, 2010;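 active = activation more than six SD over the plate average, tested at 20 µM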;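 note: 0% = DMSO alone and 100% = apelin-13 at 10 nM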
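system = engineered CHO-K1 APJ arrestin reporter cells | input = 1000 cells per well | timing = overnight seeding, 90 min compound at 25 °C, 1 h detection | measured by = enzyme-fragment complementation luminescence | read-out = beta-arrestin recruitment to APJ as agonist activity, luminescent signal | control set = negative DMSO alone, positive Apelin-13 at 10 nM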
CXCR6 inh: CXCR6 receptor inhibitors, primary screen, cell-based, beta-arrestin, luminescence, CHO-K1 PathHunter, 1536-well | AID 602244, 2012 | inhibition, % at 20 µM | C-X-C chemokine receptor type 6 (Homo sapiens), O00574 | 0.36% of 360,000 active; in the data active = inhibition above about 34%, passing the limit was not always enough;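 note: antagonist mode with CXCL16 agonist at 10 nM final; 0% = 10 nM CXCL16 with DMSO and 100% = unstimulated wells without agonist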
CCR6 antag: CCR6 receptor antagonists, primary screen, cell-based, CHO-K1, luminescence, beta-arrestin, uHTS; C-C chemokine receptor type 6 (Homo sapiens), P51684; CHO-K1 CCR6 PathHunter beta-arrestin, CCL20-stimulated; inhibition, % at 20 µM; 0.49% of 340,000 active; AID 493098, 2011;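 active = compounds whose inhibition of the agonist-driven luminescence signal at 20 µM reaches about 50%, limit read from the data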;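 note: cells stimulated with CCL20 at 14 nM final; plate controls were DMSO with CCL20 for no effect and DMSO without agonist for full effect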
EBI2 block: EBI2 receptor antagonists, beta-arrestin recruitment, primary screen, cell-based, luminescence, 7a,25-OHC stimulation, uHTS. G-protein coupled receptor 183 (Homo sapiens), P32249. 7a,25-OHC stimulated. inhibition, % at 5 µM. 0.81% of 360,000 active; in the data active = inhibition above about 38%;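 note: enzyme fragment complementation signal reports receptor beta-arrestin coupling in cells; 0% = agonist plus DMSO wells and 100% = wells without agonist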
CXCR6 confirm: CXCR6 receptor antagonists, confirmation, cell-based, single concentration, beta-arrestin, luminescence; inhibition, % at 20 µM; 65% of 700 active; shares compounds with CXCR6 inh; CHO-K1 CXCR6 PathHunter beta-arrestin;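 active = mean inhibition over four retests above 40%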;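 note: receptor stimulated with 10 nM CXCL16 agonist; beta-galactosidase fragment complementation upon beta-arrestin recruitment to receptor; plate controls were CXCL16 plus DMSO for no effect and DMSO without CXCL16 for full effect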
EBI2 antag conf: EBI2 antagonist hit retest, beta-arrestin, confirmation, cell-based, single concentration, luminescence, 7a,25-OHC stimulation. 29% of 2,400 active. shares compounds with EBI2 block. AID 651997, 2013. 7a,25-OHC antagonism. inhibition, % at 5 µM;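 active = inhibition of at least 50%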
EBI2 agonist: EBI2 agonist activity of antagonist hits, confirmation, counter-screen for EBI2 antagonist project, cell-based, single concentration, agonist mode, luminescence. activation, % at 5 µM. shares compounds with EBI2 block. EBI2-expressing cells, 60 min; 0% vehicle, 100% 7α,25-dihydroxycholesterol control. 2,400 tested, under 10 active;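 active = activation of at least 50%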
bGal counter: E. coli beta-galactosidase enzyme inhibition, confirmation, counter-screen for EBI2 antagonist project, biochemical, luminescence, single concentration. shares compounds with EBI2 block. inhibition, % at 5 µM. 1% of 2,400 active. purified beta-galactosidase, luminescent Galacton Star, 15 min;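 active = replicate-average signal at least 3 plate SD below neutral wells, shown as high inhibition, flagging enzyme-inhibiting false positives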;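 note: 0% = DMSO wells with enzyme and 100% = wells lacking enzyme; higher means stronger loss of beta-gal luminescence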
* hit, by the source's call; nt = no result shown. An excerpt weighted towards active compounds, which were near 1.5% of everything screened.

SMILES	APJ antagonist	APJ ag	CXCR6 inh	CCR6 antag	EBI2 block	CXCR6 confirm	others
c1cnc2ccc3ncccc3c2c1	-3	-1	-9	-3	-8	nt
COc1cc2c(cc1OC)CN(C(=O)CSc1nc(N)c(C#N)cc1C#N)CC2	6	-3	46*	-16	-3	4
CC(CC(=O)c1ccccc1)=NCCCN=C(C)CC(=O)c1ccccc1	nt	nt	8	nt	-11	nt
O=C(O)c1cccc(NC(=O)c2ccc3c(c2)C(=O)N(C2CCCCC2)C3=O)c1	17	1	0	14	-2	nt
C/C(=N\NC(=O)c1cc(-c2cccs2)nc2ccccc12)c1ccccn1	39	-8	45*	29	66*	44*	EBI2 antag conf=48;EBI2 agonist=-3;bGal counter=-10
CC(NC(=O)C(c1ccccc1)c1ccccc1)C(=O)N1CCCCC1 (stereo not drawn)	-2	-3	10	20	3	nt
COc1ccc(C(=O)N/N=C/c2cccc3cccnc23)cc1	12	-4	52*	23	4	60*
CCOC(=O)C1CCN(C(=O)COc2cc(C)c(Br)cc2C)CC1	-3	-1	-6	12	71*	nt	EBI2 antag conf=37;EBI2 agonist=0;bGal counter=-5
Cc1c(C(=O)N2CCN(c3ncccn3)CC2)oc2ccc(F)cc12	3	0	-7	4	38	nt
CN1OC[C@@H]2CN(Cc3ccc4c(c3)OCO4)[C@H](c3ccc(N4CCCCC4)cc3)C[C@@H]21	nt	nt	11	nt	16	nt
CCC1NC(=O)c2cc3ccccc3cc2-n2c1nc1cc(C)cc(C)c1c2=O (stereo not drawn)	nt	nt	60*	nt	86*	7	EBI2 antag conf=69*;EBI2 agonist=-1;bGal counter=-11
Cc1n[nH]c(=S)n(NC(=O)CC(=O)Nn2c(=S)[nH]nc(C)c2=O)c1=O	10	-2	103*	nt	44*	115*	EBI2 antag conf=22;EBI2 agonist=-4;bGal counter=17*
CCNC(=S)N=Nc1c(O)[nH]c2ccc([N+](=O)[O-])cc12	38	-5	21	42	10	nt
O=C(COc1ccc(Cl)cc1)N/N=C/c1cccc2cccnc12	8	1	44*	nt	25	56*
O=C(Oc1ccccc1/C=C\C(=O)c1cc2ccccc2o1)c1cccc(F)c1	10	-4	7	24	41	nt
Cc1ccc(NC(=S)NNc2ncc(C(F)(F)F)cc2Cl)cc1	-18	-2	78*	90*	42*	58*	EBI2 antag conf=33;EBI2 agonist=-1;bGal counter=15
O=C(c1ccccc1)N1CCN(C(=O)c2ccc(OC(F)(F)F)cc2)CC1	1	0	1	0	53*	nt	EBI2 antag conf=28;EBI2 agonist=2;bGal counter=11
Cc1ccc(OCCNC(=O)CCNS(=O)(=O)c2ccc3ccccc3c2)cc1	-6	-2	-13	2	47*	nt	EBI2 antag conf=5;EBI2 agonist=-1;bGal counter=-10
C=CCNc1nc(NCCOC)c2sc(-c3ccccc3)cc2n1	nt	nt	10	nt	25	nt
CCN(CC(=O)Nc1c(F)cccc1F)C(=O)/C=C/c1ccc(C)cc1	14	-5	5	-8	94*	nt	EBI2 antag conf=80*;EBI2 agonist=-1;bGal counter=-6
CCN1CCN(c2ccc(S(=O)(=O)N3CCOCC3)cc2NC(=O)/C=C/c2ccc(C)cc2)CC1	16	-5	10	17	94*	nt	EBI2 antag conf=91*;EBI2 agonist=1;bGal counter=4
Nc1ccc2cc3[nH]c4cc(N)ccc4c3nc2c1	nt	nt	-2	3	-4	nt
Cc1ccc(OCC(=O)NNC(=S)NC(=O)C2CC2)c(C)c1	9	-10	45*	nt	8	41*
COc1ccc(C2c3ccc4ccccc4c3Oc3ncn(CCN(C)C)c(=N)c32)cc1 (stereo not drawn)	20	-1	3	15	25	nt
CCC1=NN(C(=O)c2cccc([N+](=O)[O-])c2)C(O)(c2ccc(C)cc2)C1 (stereo not drawn)	37	-5	48*	66*	2	13
SMILES	APJ antagonist	APJ ag	CXCR6 inh	CCR6 antag	EBI2 block	CXCR6 confirm	others
O=C(CS(=O)(=O)Cc1ccccc1)c1ccccc1	nt	nt	5	nt	16	nt
O=C(NCc1ccccc1)c1ccc(C(=O)NCc2ccccc2)cc1	nt	nt	8	2	47*	nt	EBI2 antag conf=1;EBI2 agonist=-1;bGal counter=-11
CCCn1cc(CN2CCC(N3CCC(C(=O)N4CCOCC4)CC3)CC2)c(C)n1	10	-1	-2	-6	-5	nt
COc1ccccc1NC(=O)CC12CC3CC(CC(Br)(C3)C1)C2	-9	3	-12	15	-5	nt
Cc1ccc(N=Nc2c(N)[nH]n3c(=O)cc(C)nc23)cc1	nt	nt	-1	15	-5	nt
COc1ccc(C(=O)N/N=C(\C)c2ccccn2)cc1OC	76*	-21	51*	75*	58*	69*	EBI2 antag conf=84*;EBI2 agonist=-1;bGal counter=0
Cc1ccc(OCc2nnc(SCC(=O)N3c4ccccc4Sc4ccc(Cl)cc43)o2)cc1	-33	2	-17	5	35	nt
Cc1ccc(C(=O)NC(=S)Nc2ccc(NC(=O)c3cccs3)cc2)cc1[N+](=O)[O-]	20	-5	28*	50*	2	24
COc1cc(Cl)cc(C2NC(=S)NC(c3ccccc3)=C2C(C)=O)c1OCC(=O)O (stereo not drawn)	-24	-3	-1	-4	-4	nt
Cc1cnccc1CNC(=O)C1CCC(=O)N(Cc2ccc(Cl)cc2)C1 (stereo not drawn)	-14	-3	1	-7	-17	nt
CCOc1cc(Br)c(Br)c(C=Nc2ccc(NC(C)=O)cc2)c1O	31	-5	42*	19	20	70*
CC(=O)Nc1cccc(OCC(O)Cn2c(C)nc3ccccc32)c1 (stereo not drawn)	16	3	40*	17	-4	23
COc1ccc(OCC(=O)N/N=C/c2cccc3cccnc23)cc1	-18	2	3	8	2	nt
